Results as given in PubChem BioAssay AID2445 (The Scripps Research Institute Molecular Screening Center, 2010).
In all, about 320,000 compounds went through this assay and about 200 (0.062%) were called active.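 How the source made its calls: active means activation above that plate's cutoff, the mean activation of tested compounds plus 3 SD (cut at about 6.6% in these data, passing the limit was not always enough); inactive means the rest.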 What follows is part of a selection rich in actives, with near analogues and random picks from the rest.

Target: Oxytocin receptor (Homo sapiens) (UniProt P30559)
Sequence (P30559 whole entry, looked up): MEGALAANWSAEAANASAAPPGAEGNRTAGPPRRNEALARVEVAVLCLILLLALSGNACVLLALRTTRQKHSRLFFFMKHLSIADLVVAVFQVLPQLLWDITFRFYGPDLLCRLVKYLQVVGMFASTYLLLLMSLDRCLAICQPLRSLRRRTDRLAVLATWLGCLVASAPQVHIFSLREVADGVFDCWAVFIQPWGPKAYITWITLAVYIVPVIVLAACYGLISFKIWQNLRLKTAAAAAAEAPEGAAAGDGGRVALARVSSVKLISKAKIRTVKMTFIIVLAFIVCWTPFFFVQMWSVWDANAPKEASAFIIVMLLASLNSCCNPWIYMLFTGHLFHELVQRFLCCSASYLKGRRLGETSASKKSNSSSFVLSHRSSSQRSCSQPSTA
Assay: enhancers of oxytocin-evoked OXTR calcium signal – fluorescence, CHO-OTR cells, Fluo-8 calcium, primary screen (AID 2445);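 further: 100% uses oxytocin at 75 nM as the full agonist control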
Details: Fluo-8 calcium fluorescence, potentiator mode, at 3 µM, active compounds read high, 0% = oxytocin EC15, 100% = EC100
In short: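 Dosing: Single dose, 3.0 µM nominal final compound concentration | Material: Human OTR in CHO cells | Technique: Kinetic Fluo-8 calcium fluorescence | Benchmarks: EC15 oxytocin alone as 0%, 75 nM oxytocin as 100% | Probe or stimulus: Oxytocin at about EC15, sub-maximal agonist stimulus | Incubation: Compound 6 min at room temperature before oxytocin, 100 s read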

Structure (SMILES) | activation
Cc1ccc(N2C(=O)SC(N(CC(=O)O)c3ccc(C)cc3)C2=O)cc1 (centres undefined) | -15.1% (inactive)
O=C(C1CCN(C2CCN(Cc3cccc4c3OCO4)CC2)CC1)N1CCOCC1 | -0.07% (inactive)
CCc1ccnc(NS(=O)(=O)c2ccc3c(c2)OCCO3)c1 | -3.79% (inactive)
O=C(CSc1n[nH]c(-c2cccnc2)n1)Nc1ccc(Cl)cc1 | -11% (inactive)
Cc1cc(C)cc(N(CC(=O)NC2CCCC2)C(=O)CCC(=O)Nc2cc(C)on2)c1 | -12.7% (inactive)
COc1cccc(-n2c(=O)c3c(C)c(C(=O)N(C)C)sc3n(CC(=O)NCCc3ccc(OC)c(OC)c3)c2=O)c1 | -15.7% (inactive)
COc1ccccc1C(=O)NC(=S)Nc1ccccc1N1CCCCC1 | -5.57% (inactive)
CSc1cccc(NC(=O)CSc2ccccc2)c1 | -15.7% (inactive)
CCOc1ccc(-c2c(C)n([O-])c3c([n+]2=O)CCCC3)cc1 | -2.39% (inactive)
O=C(Nc1nc(-c2ccco2)c(-c2ccco2)s1)c1ccco1 | -4.21% (inactive)
COc1cc(OC)cc(C(=O)N[C@H](C(=O)NNC(=O)c2ccc(Br)cc2)C(C)C)c1 | 0.41% (inactive)
CCC(C)[C@H](NC(=O)N1c2ccccc2NC(=O)[C@@H]1C(C)C)C(=O)N[C@@H](Cc1ccccc1)C(=O)O (some centres undefined) | -4.93% (inactive)
CC1(C)CC(=O)CC2(C1)NCC(c1ccccc1Cl)c1c2[nH]c2ccccc12 (centres undefined) | -23.6% (inactive)
COC(=O)c1ccc(C2CC(=O)Nc3cc(OC)c(OC)cc32)cc1 (centres undefined) | -2.55% (inactive)
O=C(COC(=O)c1cc(S(=O)(=O)N2CCOCC2)ccc1Cl)NCCc1ccccc1 | -5.23% (inactive)
Cc1cc(C)c2c(c1)c(C)cc1nnc(SCC(=O)NCc3ccco3)n12 | -0.06% (inactive)
OCCN1CCOCCOCCN(CCO)CCN(CCO)CC1 | -14% (inactive)
O=C(O)CCCCOn1ccnc1 | 3.24% (inactive)
COc1cc(/C=C2\SC(=O)NC2=O)ccc1OCc1ccc(Cl)nc1 | -15.2% (inactive)
O=C(Cn1cc(C(F)(F)F)ccc1=O)Nc1ccc2c(c1)OCCO2 | 2.63% (inactive)
O=C(Nc1ccc2c(c1)OCO2)C1CC(c2c(F)cccc2Cl)=NO1 (centres undefined) | -1.98% (inactive)
COc1cc(S(=O)(=O)N2CCN(C(=O)C3CC3)CC2)ccc1NC(C)=O | 5.54% (inactive)
CCCCCCCCCCCCN1[C@@H](CC(C)=O)c2cc(F)cc(F)c2S1(=O)=O | 9.85% (inactive)
O=C(COC(=O)CCc1nc2ccccc2c(=O)[nH]1)Nc1ccc(N2CCOCC2)cc1 | -2.47% (inactive)
Cc1cc(NC(=O)Nc2c[nH]c(=O)[nH]c2=O)ccc1Br | -3.04% (inactive)
O=C(CN(Cc1ccccc1)C(=O)CCC(=O)Nc1ccccn1)NCCc1ccccc1 | -8.23% (inactive)
COCCn1c(CN(Cc2ccccc2)Cc2ccccc2)nc2c1c(=O)n(C)c(=O)n2C | 6.98% (active)
CCOc1ccc(C(=O)Nc2cc(Cl)ccc2-n2cncn2)cc1OC | 3.32% (inactive)
Cc1ccc(-n2ncc3c2CC(C)(C)CC3NC(=O)CCc2cnn(C)c2)cc1 (centres undefined) | -3.78% (inactive)
